Reference: ChEMBL document CHEMBL1156051, “Synthesis and evaluation of lysophosphatidylserine analogues as inducers of mast cell degranulation. Potent activities of lysophosphatidylthreonine and its 2-deoxy derivative” (J Med Chem, 2009)
Each block holds one molecule with its values, some of them ahead of it. Active and inactive are the calls of the source. The rule behind the calls is not given here.

Legend:
Mast cell [1] = assay: Induction of Wistar rat peritoneal mast cell degradation assessed as concanavalin A-induced histamine release after 15 mins fluorometric assay; type: functional, cell-based; conditions: 0.25 h
Procedure, shortened: (§1)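 Peritoneal mast cells at 5 × 10^4/mL in HEPES-buffered Tyrode stimulated with analogue plus 100 μg/mL concanavalin A for 15 min at 37 C. Supernatant histamine measured fluorometrically and expressed as percent of total cell histamine. Means ± SE of three independent experiments.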

Mast cell [2] = assay: Induction of C57BL/6 mouse peritoneal mast cell degradation assessed as concanavalin A-induced histamine release at 0.01 to 10 uM after 15 mins fluorometric assay; type: functional, cell-based
Procedure, shortened: (§2)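 Peritoneal mast cells at 5 × 10^4/mL in HEPES-buffered Tyrode stimulated with analogue plus 10 μg/mL concanavalin A for 15 min at 37 C. Supernatant histamine measured fluorometrically and expressed as percent of total cell histamine. Means ± SE of three independent experiments.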

Mast cell [3] = assay: Induction of Wistar rat peritoneal mast cell degradation assessed as concanavalin A-induced histamine release at 0.01 to 10 uM after 15 mins fluorometric assay; type: functional, cell-based; procedure, shortened: as §1
Mast cell [4] = assay: Induction of C57BL/6 mouse peritoneal mast cell degradation assessed as concanavalin A-induced histamine release after 15 mins fluorometric assay; type: functional, cell-based; conditions: C57BL/6, Mast cell, 0.25 h; procedure, shortened: as §2
[5] = molecular target: Probable G-protein coupled receptor 34 (Mus musculus) (UniProt Q9R1K6); assay: Activation of mouse GPR34 expressed in CHOK1 cells assessed as phosphorylated ERK level at 0.01 to 10 uM by Western blotting; type: cell-based; conditions: CHO-K1
Sequence of Probable G-protein coupled receptor 34 (Mus musculus) (Q9R1K6 whole entry): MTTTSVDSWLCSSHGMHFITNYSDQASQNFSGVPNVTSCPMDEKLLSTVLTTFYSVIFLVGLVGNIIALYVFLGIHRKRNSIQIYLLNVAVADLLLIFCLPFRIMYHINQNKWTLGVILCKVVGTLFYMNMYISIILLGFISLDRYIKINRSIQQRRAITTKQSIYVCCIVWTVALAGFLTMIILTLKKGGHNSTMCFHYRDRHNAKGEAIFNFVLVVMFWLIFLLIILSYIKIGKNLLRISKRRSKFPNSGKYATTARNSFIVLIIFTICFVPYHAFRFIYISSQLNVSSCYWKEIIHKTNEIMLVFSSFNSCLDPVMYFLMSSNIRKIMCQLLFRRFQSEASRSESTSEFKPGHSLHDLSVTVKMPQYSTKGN
Procedure, shortened: (§3)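 Serum-starved CHO-K1 cells stably expressing flag-tagged GPR34 were stimulated with analogue for 5 min at 37 C and stopped by rapid cooling on ice. Lysates (6 μg protein) were Western blotted with antibodies to phospho-p42/p44 and total p42/p44 MAP kinase. Mock-transfected cells served as control.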

Mast cell [6] = assay: Ratio of compound activity over lysophosphatidylserine activity for induction of anti-DNP IgE-stimulated Wistar rat peritoneal mast cell […] associated histamine release; type: functional
Mus musculus [7] = assay: Effect on hypothermic effect in C57BL/6 mouse assessed as reduction in rectal temperature at 1 to 5 ug, iv measured every 5 to 10 mins for 60 mins; type: functional, organism-based
Procedure, shortened: (§4)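 Analogue suspended in PBS with 0.1% BSA and given intravenously; rectal temperature read with a rectal probe every 5 or 10 min for 60 min. Means ± SE of three independent experiments.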

Rattus norvegicus [8] = organism: Rattus norvegicus; assay: Ratio of compound activity over lysophosphatidylserine activity for induction of hypothermic effect in Wistar rat; type: functional
[9] = system: G protein-coupled receptor 34 (Mus musculus); assay: Activation of mouse GPR34 expressed in CHOK1 cells assessed as total ERK level at 0.01 to 10 uM by Western blotting; conditions: CHO-K1
[10] = Cytotoxicity against concanavalin A-stimulated Wistar rat peritoneal mast cells assessed as LDH release at 50 uM; type: cell-based
[11] = molecular target: Probable G-protein coupled receptor 34 (Mus musculus) (UniProt Q9R1K6); assay: Activation of mouse GPR34 expressed in CHOK1 cells assessed as total ERK level at 0.01 to 10 uM by Western blotting; type: cell-based; conditions: CHO-K1; procedure, shortened: as §3
CHO-K1 [12] = assay: Increase in intracellular calcium level in CHOK1 cells by spectrofluorimetry; type: functional, cell-based; conditions: Cricetulus griseus
Procedure, shortened: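 Fura-2-loaded mock-transfected CHO-K1 cells were stimulated at 2 μM; [Ca2+]i read as 500 nm emission ratio at 340/380 nm excitation.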

[13] = system: G protein-coupled receptor 34 (Mus musculus); assay: Activation of mouse GPR34 expressed in CHOK1 cells assessed as phosphorylated ERK level at 0.01 to 10 uM by Western blotting; conditions: CHO-K1
Mast cell [14] = assay: Induction of Wistar rat peritoneal mast cell degradation assessed as anti-DNP IgE-induced histamine release at 0.01 to 10 uM after 15 mins fluorometric assay; type: functional, cell-based
Mus musculus [15] = organism: Mus musculus; assay: Ratio of compound activity over lysophosphatidylserine activity for induction of hypothermic effect in C57BL/6 mouse; type: functional
Mast cell [16] = assay: Ratio of lysophosphatidylserine EC50 to compound EC50 for induction of concanavalin A-stimulated Wistar rat peritoneal mast cell […] associated histamine release; type: functional
Mus musculus [17] = assay: Increase in plasma histamine level in iv dosed C57BL/6 mouse after 2 mins by EIA; type: functional, organism-based
Procedure, shortened: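 Mice injected i.v. with analogue in PBS with 0.1% BSA; blood taken 2 min after injection and plasma histamine measured by enzyme immunoassay. Means ± SE of three independent experiments.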

[18] = molecular target: Probable G-protein coupled receptor 34 (Mus musculus) (UniProt Q9R1K6); assay: Activation of mouse GPR34 expressed in CHOK1 cells assessed as increase in intracellular calcium level by spectrofluorimetry; type: functional, cell-based; conditions: CHO-K1
Procedure, shortened: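 Fura-2-loaded CHO-K1 cells stably expressing flag-tagged GPR34 (G418 selection, then anti-flag immunomagnetic positive selection), stimulated with analogue at 2 μM; [Ca2+]i read fluorometrically as ratio of 500 nm emission at 340/380 nm excitation.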

Mast cell [19] = assay: Ratio of lysophosphatidylserine EC50 to compound EC50 for induction of concanavalin A-stimulated C57BL/6 mouse peritoneal mast cell […] associated histamine release; type: functional
Rattus norvegicus [20] = assay: Effect on hypothermic effect in Wistar rat assessed as reduction in rectal temperature at 20 to 100 ug, iv measured every 5 to 10 mins for 60 mins; type: functional, organism-based; procedure, shortened: as §4
CHO-K1 [21] = assay: Inhibition of forskolin-induced cAMP production in CHOK1 cells at 0.01 to 10 uM after 30 mins by EIA; type: functional, cell-based; conditions: Cricetulus griseus
Procedure, shortened: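 Mock-transfected CHO-K1 cells were cultured overnight and pretreated 20 min with 0.5 mM IBMX, then costimulated with analogue and 25 μM forskolin for 30 min at 37 C; accumulated cAMP was measured by EIA.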

[22] = molecular target: Probable G-protein coupled receptor 34 (Mus musculus) (UniProt Q9R1K6); assay: Activation of mouse GPR34 expressed in CHOK1 cells assessed as inhibition of forskolin-induced cAMP production at 0.01 to 10 uM after 30 mins by EIA; type: functional, cell-based; conditions: CHO-K1
Procedure, shortened: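 CHO-K1 stably expressing flag-tagged mouse GPR34, cultured overnight, pretreated 20 min with 0.5 mM IBMX, then costimulated with analogue plus 25 μM forskolin for 30 min at 37 C; cAMP measured by EIA, level without ligand set as 100%.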

CHO-K1 [23] = assay: Increase in MAPK level in CHOK1 cells at 0.01 to 10 uM by Western blotting; type: functional, cell-based; conditions: Cricetulus griseus
Procedure, shortened: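 Serum-starved mock (empty vector) transfected CHO-K1 cells were stimulated for 5 min at 37 C and cooled on ice to stop. Lysates (6 μg protein) were Western blotted for phospho- and total p42/p44 MAP kinase.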

Mast cell [24] = assay: Induction of Wistar rat peritoneal mast cell degranulation assessed as concanavalin A-induced histamine release at 0.03 uM pretreated for 15 mins measured after washout with 0.5% fatty acid-free BSA by fluorometric assay; type: functional, cell-based
Procedure, shortened: (§5)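 Rat peritoneal mast cells preincubated with analogue, then washed with buffer containing 0.01% or 0.5% fatty-acid-free BSA. Cells then challenged with concanavalin A, and histamine release measured.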

Mast cell [25] = assay: Induction of Wistar rat peritoneal mast cell degranulation assessed as concanavalin A-induced histamine release at 0.03 uM pretreated for 15 mins measured after washout with 0.01% fatty acid-free BSA by fluorometric assay; type: functional, cell-based; procedure, shortened: as §5
[26] = system: G protein-coupled receptor 34 (Mus musculus); assay: Activation of mouse GPR34 expressed in CHOK1 cells assessed as increase in intracellular calcium level by spectrofluorimetry; conditions: CHO-K1
Rattus norvegicus [27] = assay: Effect on hypothermic effect in Wistar rat assessed as reduction in rectal temperature at 20 to 200 ug, iv measured every 5 to 10 mins for 60 mins; type: functional, organism-based
Procedure, shortened: (§6)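 Analogue suspended in PBS with 0.1% BSA and injected iv into C57BL/6 mice or Wistar rats; rectal temperature recorded by probe every 5 or 10 min for 60 min. Means of three independent experiments.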

Mus musculus [28] = assay: Effect on hypothermic effect in C57BL/6 mouse assessed as reduction in rectal temperature at 25 to 100 ug, iv measured every 5 to 10 mins for 60 mins; type: functional, organism-based; procedure, shortened: as §6
Mast cell [29] = assay: Stimulation of mouse bone marrow-derived mast cell degranulation; type: functional, cell-based
Mus musculus [30] = assay: Effect on hypothermic effect in mast cell-deficient WBB6F1 mouse assessed as reduction in rectal temperature at 10 ug, iv measured every 5 to 10 mins for 60 mins; type: functional, organism-based
Procedure, shortened: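 W/Wv mast cell-deficient mice, with C57BL/6 as comparison, were given 10 μg iv in PBS containing 0.1% BSA. Rectal temperature was monitored every 5 or 10 min for 60 min. Three independent experiments.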

- EC50 (Mast cell [1]): 10 µM
SMILES: CCCCCCCCCCCCCCCCCC(=O)N(C)C[C@@H](O)COP(=O)(O)OC[C@H](N)C(=O)O
- Activity (Mast cell [2]): inactive
- Activity (Mast cell [3]): inactive

- EC50 (Mast cell [1]): 2 µM
SMILES: CCCCCCCCCCCCCCCCCC(=O)OC[C@H](COP(=O)(O)OC[C@H](N)C(=O)O)OC

- EC50 (Mast cell [1]): 0.15 µM
- EC50 (Mast cell [4]): 0.05 µM
SMILES: CCCCCCCCCCCC(=O)OC[C@@H](O)COP(=O)(O)O[C@H](C)[C@H](N)C(=O)O

- EC50 (Mast cell [1]): > 10 µM
SMILES: CCCCCCCCCCCCCCCCCC(=O)OC[C@@H](O)COP(=O)(O)O[C@@H]1CCN[C@H]1C(=O)O
- Activity (Mast cell [2]): inactive
- Activity (Mast cell [3]): inactive

- EC50 (Mast cell [1]): 5 µM
SMILES: CCCCCCCCCCCCCCCCCC(=O)NC[C@@H](O)COP(=O)(O)OC[C@H](N)C(=O)O
- Activity (Mast cell [2]): inactive
- Activity (Mast cell [3]): inactive

- EC50 (Mast cell [1]): 5 µM
SMILES: CCCCCCCCCCCCCCCCCC(=O)OCCCCOP(=O)(O)OC[C@H](N)C(=O)O
- Activity (Mast cell [2]): inactive
- Activity (Mast cell [3]): inactive

- Activity [5]: inactive
- Activity [9]: inactive
- Activity [11]: inactive
- EC50 (Mast cell [1]): 0.04 µM
- Activity [13]: inactive
- EC50 (Mast cell [4]): 0.01 µM
- Activity [18]: inactive
- Activity [22]: inactive
- Activity [26]: inactive
SMILES: CCCCCCCCCCCCCCCCCC(=O)OC[C@@H](O)COP(=O)(O)O[C@H](C)[C@H](N)C(=O)O
- Ratio (Mast cell [6]): 10
- Activity (Mus musculus [7]): Active
- Ratio (Rattus norvegicus [8]): 50
- Activity [10]: Non-toxic
- Activity (CHO-K1 [12]): inactive
- Activity (Mast cell [14]): Active
- Ratio (Mus musculus [15]): 20
- Ratio EC50 (Mast cell [16]): 10
- Activity (Mus musculus [17]): Active
- Activity (Mast cell [2]): Active
- Ratio EC50 (Mast cell [19]): 10
- Activity (Rattus norvegicus [20]): Active
- Activity (CHO-K1 [21]): inactive
- Activity (CHO-K1 [23]): inactive
- Activity (Mast cell [3]): Active
- Activity (Mast cell [24]): inactive
- Activity (Mast cell [25]): Active

SMILES: CCCCCCCCCCCCCCCCCC(=O)OC[C@@H](O)COP(=O)(O)OC[C@H](N)C(=O)O
- Activity [5]: Active
- Activity [10]: Non-toxic
- Activity [11]: Active
- Activity (Rattus norvegicus [27]): Active
- EC50 (Mast cell [1]): 0.4 µM
- Activity (CHO-K1 [12]): inactive
- Activity (Mast cell [14]): Active
- Activity (Mus musculus [28]): Active
- EC50 (Mast cell [4]): 0.1 µM
- Activity [18]: Active
- Activity (Mast cell [29]): inactive
- Activity (CHO-K1 [21]): inactive
- Activity [22]: Active
- Activity (CHO-K1 [23]): inactive
- Activity (Mus musculus [30]): inactive

- EC50 (Mast cell [1]): 0.04 µM
- EC50 (Mast cell [4]): 0.02 µM
SMILES: CCCCCCCCCCCCCCCC(=O)OC[C@@H](O)COP(=O)(O)O[C@H](C)[C@H](N)C(=O)O
- Activity (Mus musculus [17]): Active

- EC50 (Mast cell [1]): 5 µM
SMILES: CCCCCCCCCCCCCCCCCC(=O)OC[C@@H](COP(=O)(O)OC[C@H](N)C(=O)O)OC

SMILES: CCCCCCCCCCCCCCCCCC(=O)OC[C@H](O)COP(=O)(O)OC[C@H](N)C(=O)O
- EC50 (Mast cell [1]): 1 µM
- EC50 (Mast cell [4]): 0.07 µM

- EC50 (Mast cell [1]): > 10 µM
SMILES: CCCCCCCCCCCCCCCCCC(=O)OCCCCCOP(=O)(O)OC[C@H](N)C(=O)O
- Activity (Mast cell [2]): inactive
- Activity (Mast cell [3]): inactive
